Screening data: PubChem, several laboratories
Arr AP2 block = inhibitors of human beta-arrestin and AP2 interaction. FITC-arrestin peptide / GST-AP2 beads, flow cytometry; AP2 beta2 appendage carries R879A mutation. hit rate 0.31% among 340,000. inhibition, % at 10 µM. AID 504490;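 active means inhibition above a set limit, near 3 SD of compounds lacking own fluorescence, cut at about 54% in these data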
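Test system: GST-tagged AP2 beta2-adaptin appendage (R879A) on 4 µm glutathione beads; also added: fluorescein-tagged arrestin peptide at 50 nM final; timing: 12 min plus 1 h, RT; signal: flow cytometry, FL1 (488/535 nm); read-out: percent drop in bead-associated FITC signal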
VLA-4 inh = inhibition in a human VLA-4 binding assay | inhibition, % (about 7 µM as worked out from the volumes in the protocol) | P13612 | AID 2557 | VLA-4 expressing cells, ligand binding flow cytometry | hit rate 0.2% among 330,000; in the data active means inhibition above about 50%
GASC-1 inh = human JMJD2C demethylase inhibition. GST-JMJD2C(1-420) H3K9me3 demethylation, DELFIA europium. inhibition, % at 2.35 µM. hit rate 0.069% among 330,000. AID 2099;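 active means more than half of a compound's replicate wells show inhibition beyond 50%, single wells judged on their own value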;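 further: signal counts dimethyl H3K9 product captured on neutravidin plate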
pCIP destab = p/CIP protein destabilization | Q05BA5 | F442A p/CIP-EGFP cells, EGFP fluorescence, 16 h | decrease of EGFP signal, % at 10 µM | hit rate 0.01% among 290,000 | AID 1984;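 active means EGFP signal decrease of at least 30% at 10 µM or well 3 SD below plate mean, unless failing retest; inactive means the rest, including hits failing retest or dose response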
Arr AP2 CP1 = inhibitors of human beta-arrestin and AP2 interaction; GST-AP2 beads, FITC arrestin peptide binding, flow cytometry; GST-fused beta2-adaptin appendage, R879A mutant; shares compounds with Arr AP2 block; inhibition, % at 10 µM; hit rate 2% among 1,300;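 active means inhibition above a set limit, roughly 3 SD of non-fluorescent compound noise, cut at about 38% in these data; inactive means inhibition at or below that limit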;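 further: loss of bead fluorescence from 50 nM FITC arrestin peptide bound to appendage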
Target sequence (P63010 whole entry, looked up, the tested form may be a part, one chain of several): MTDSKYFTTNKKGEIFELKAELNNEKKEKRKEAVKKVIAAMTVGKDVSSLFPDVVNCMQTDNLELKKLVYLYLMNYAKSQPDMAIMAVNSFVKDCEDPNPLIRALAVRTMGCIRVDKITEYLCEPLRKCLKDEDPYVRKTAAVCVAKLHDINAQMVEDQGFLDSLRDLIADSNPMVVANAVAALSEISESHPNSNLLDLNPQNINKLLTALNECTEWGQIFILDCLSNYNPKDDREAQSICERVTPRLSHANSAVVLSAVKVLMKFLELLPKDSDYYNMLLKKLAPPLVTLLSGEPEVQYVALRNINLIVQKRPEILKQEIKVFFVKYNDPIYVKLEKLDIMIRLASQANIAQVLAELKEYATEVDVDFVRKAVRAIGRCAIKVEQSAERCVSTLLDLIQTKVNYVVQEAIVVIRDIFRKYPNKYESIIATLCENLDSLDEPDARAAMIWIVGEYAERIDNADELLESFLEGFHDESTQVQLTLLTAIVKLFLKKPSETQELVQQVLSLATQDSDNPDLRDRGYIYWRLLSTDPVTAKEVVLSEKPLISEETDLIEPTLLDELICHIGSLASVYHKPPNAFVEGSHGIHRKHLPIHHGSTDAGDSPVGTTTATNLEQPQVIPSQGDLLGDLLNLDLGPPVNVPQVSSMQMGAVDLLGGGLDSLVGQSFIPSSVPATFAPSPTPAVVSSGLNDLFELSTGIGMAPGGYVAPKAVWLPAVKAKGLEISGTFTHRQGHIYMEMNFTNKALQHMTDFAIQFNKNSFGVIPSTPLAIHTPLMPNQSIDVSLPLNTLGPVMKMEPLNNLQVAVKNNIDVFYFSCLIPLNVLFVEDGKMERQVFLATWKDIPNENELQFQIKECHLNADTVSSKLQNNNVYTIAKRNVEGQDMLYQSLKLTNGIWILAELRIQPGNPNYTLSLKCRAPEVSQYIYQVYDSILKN
GST-FITC bead = disrupts GST binding to glutathione beads, arrestin-AP2 artifact; shares compounds with Arr AP2 block; GST-fluorescein binding to GSH beads, fluorescence, counter-screen; inhibition, % at 10 µM; hit rate 2% among 1,300;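 active means inhibition above 50%, about 3 SD of the inhibition seen with non-fluorescent compounds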;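 further: fluorescein maleimide labelled GST captured on 4 micron glutathione beads; higher means more loss of bead fluorescence from quenching or blocked binding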
Each line names hits and unclear results; the compound was inactive in the other large screens (follow-up assays come after a bar, where shown); ! = a repeat was not active. This is a sample that favours compounds with a hit; in the whole collection about 0.57% have one here.

CCOC(=O)c1c(-c2cccs2)csc1NC(=O)COC(=O)c1c(C)noc1C	Arr AP2 block 55 | Arr AP2 CP1 inactive | GST-FITC bead inactive
Cc1ccc(S(=O)(=O)Nc2ccc(N3CCOCC3)cc2)cc1C	none
Cc1ccc(N/N=C(\C#N)C(N)=S)c(C)c1	Arr AP2 block 56.8 | Arr AP2 CP1 inactive | GST-FITC bead inactive
CCN(CC)CCCN=C(C)C1=C(O)c2ccccc2C1=O	none
Cc1ccccc1CNC(=O)C1CCC(=O)N(Cc2cccc(F)c2)C1 (stereo not drawn)	none | Arr AP2 CP1 inactive | GST-FITC bead inactive
COC(=O)CSc1nc(SCc2ccc(C)cc2)nc2c1CCCC2	Arr AP2 block 99 | Arr AP2 CP1 inactive | GST-FITC bead inactive
COc1ccc(CNC(=O)CN(CC2CCCO2)C(=O)CNS(=O)(=O)c2ccc(C)cc2)cc1 (stereo not drawn)	Arr AP2 block 77.4 | Arr AP2 CP1 inactive | GST-FITC bead inactive
Nc1ccc(N2CCCCC2)c(S(=O)(=O)Nc2ccccc2Cl)c1	none
Cc1ccsc1CCNC(=O)C1CCC(=O)N(CCc2cccc(F)c2)C1 (stereo not drawn)	none
CC1(C)CC2(CCO1)N1CC3(C)CN2CC(C)(C1)C3=O (stereo not drawn)	Arr AP2 block 84 (no result: pCIP destab) | Arr AP2 CP1 inactive | GST-FITC bead inactive
CSc1ccc(NC(=O)Nc2ccccc2C(N)=O)cc1	none
CC(=O)c1nn(-c2ccccc2)cc1C(=O)c1ccc(Br)cc1	Arr AP2 block 104 | Arr AP2 CP1 inactive | GST-FITC bead inactive
CCOC(=O)c1c(C)[nH]c(C(=O)COC(=O)CCC2CCCC2)c1C	none
Cc1cc(N/N=C/c2cccc(Br)c2)nc2ccccc12	Arr AP2 block 57 | Arr AP2 CP1 inactive | GST-FITC bead inactive
O=C1CCCc2c1[nH]c1ccc(CN3CCCCC3)cc21	none
COc1cc(-c2c(C(C)=O)c(C)nc3c2C(=O)c2ccccc2-3)cc(OC)c1OC	Arr AP2 block 59 (no result: VLA-4 inh) | Arr AP2 CP1 inactive | GST-FITC bead inactive
CC(C)(C)NC(=O)COC(=O)c1ccccc1OCC(=O)Nc1ccc(Br)cc1	Arr AP2 block 103.3 | Arr AP2 CP1 inactive | GST-FITC bead inactive
COC(=O)c1sc2ccccc2c1-n1cccc1C(=O)C(=O)Nc1ccc(Cl)cc1	none
CCn1c(=O)c(C(=O)Nc2ccccc2F)c(O)c2ccccc21	none
CCN(C(=O)COC(=O)Cc1c[nH]c2ccccc12)c1c(N)n(Cc2ccccc2)c(=O)[nH]c1=O	Arr AP2 block 71 (no result: pCIP destab) | Arr AP2 CP1 inactive | GST-FITC bead inactive
O=C(NCc1cccc(Cl)c1)c1cccc(C(F)(F)F)c1	none
COc1ccc(OCc2cc(C(=O)N3C[C@@H](C)O[C@@H](C)C3)no2)c(Cl)c1	none
COc1ccc(NC(=O)CSc2nc3ccccc3nc2N2CCOCC2)cc1	none
Cc1ccccc1CCNC(=O)C1CCC(=O)N(CCc2cccc(F)c2)C1 (stereo not drawn)	none (no result: VLA-4 inh) | Arr AP2 CP1 inactive | GST-FITC bead inactive
O=C(c1cccs1)N1CCN(Cc2cccnc2)CC1	none
CCn1c(=O)n(CC)c2cc(N3CCCC3)c(NC(=O)c3cccc(OC)c3)cc21	none | Arr AP2 CP1 inactive | GST-FITC bead inactive
CCN(CC)C1CCN(Cc2cn[nH]c2-c2ccc(OC)c(F)c2)C1 (stereo not drawn)	none
CCOc1ccc(C(C)=O)cc1N1C(=O)C2C3C=CC(O3)C2C1=O (stereo not drawn)	Arr AP2 block 78.1 | Arr AP2 CP1 inactive | GST-FITC bead inactive
COC(=O)C1=C(NC(C)=O)CCS1	none
CCOc1ccc(C(=O)Nc2ccccc2NC(C)=O)cc1OCC	none
COc1cccc(CN(C)CC(=O)Nc2cc(S(=O)(=O)N3CCCC3)ccc2Cl)c1OC	none (no result: VLA-4 inh, GASC-1 inh, pCIP destab)
O=c1[nH]c2cc(NCCO)c([N+](=O)[O-])cc2[nH]1	Arr AP2 block 69.8 | Arr AP2 CP1 inactive | GST-FITC bead inactive
O=S(=O)(Cc1ccccc1)NCCc1ccc(F)cc1	none
Cc1ccc(CN(C(=O)c2ccccc2C)C2CCS(=O)(=O)C2)o1 (stereo not drawn)	Arr AP2 block 56 | Arr AP2 CP1 inactive | GST-FITC bead inactive
Cc1cc(C)n(CC(=O)O)c(=O)c1[N+](=O)[O-]	Arr AP2 block 66.0 | Arr AP2 CP1 inactive | GST-FITC bead inactive
